Compound activity: PubChem BioAssay, Sanford-Burnham Center for Chemical Genomics
A selection: hits, their analogues and other compounds. The true share with any hit is near 1.5%.
EBI2 antag: EBI2 receptor antagonists, beta-arrestin recruitment, primary screen, cell-based, luminescence, 7a,25-OHC stimulation, uHTS; 7a,25-OHC stimulated; 0.81% of 360,000 active; AID 651636, 2012; G-protein coupled receptor 183 (Homo sapiens), P32249; inhibition, % at 5 µM; in the data active = inhibition above about 38%;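 also: enzyme fragment complementation signal reports receptor beta-arrestin coupling in cells; 0% = agonist plus DMSO wells and 100% = wells without agonist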
CCR6 antag: CCR6 receptor antagonists, primary screen, cell-based, CHO-K1, luminescence, beta-arrestin, uHTS. CHO-K1 CCR6 PathHunter beta-arrestin, CCL20-stimulated. AID 493098, 2011. C-C chemokine receptor type 6 (Homo sapiens), P51684. inhibition, % at 20 µM. 0.49% of 340,000 active;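 active = compounds whose inhibition of the agonist-driven luminescence signal at 20 µM reaches about 50%, limit read from the data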;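 also: cells stimulated with CCL20 at 14 nM final; plate controls were DMSO with CCL20 for no effect and DMSO without agonist for full effect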
Target sequence (P51684 whole entry, looked up): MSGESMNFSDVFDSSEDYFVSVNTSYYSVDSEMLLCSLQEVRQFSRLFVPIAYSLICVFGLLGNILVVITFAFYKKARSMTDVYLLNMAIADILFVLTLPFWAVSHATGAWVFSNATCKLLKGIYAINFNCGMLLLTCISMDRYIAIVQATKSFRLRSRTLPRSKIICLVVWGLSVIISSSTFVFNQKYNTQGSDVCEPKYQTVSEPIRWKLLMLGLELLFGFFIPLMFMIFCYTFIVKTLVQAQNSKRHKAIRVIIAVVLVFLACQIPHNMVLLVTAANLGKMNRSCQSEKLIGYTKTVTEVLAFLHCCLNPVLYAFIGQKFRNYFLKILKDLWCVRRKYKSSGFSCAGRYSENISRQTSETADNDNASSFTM
APJ ag: agonists of human apelin receptor APJ, primary screen, CHO-K1 cells, PathHunter beta-arrestin, luminescence; 0% DMSO wells, 100% apelin; AID 2520, 2010; 0.11% of 330,000 active; activation, % at 20 µM;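 active = activation more than six SD over the plate average, tested at 20 µM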;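 also: 0% = DMSO alone and 100% = apelin-13 at 10 nM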
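Assay system: CHO-K1 APJ beta-arrestin complementation cell line / Compound: single test compound dose, 20 µM final, 1% DMSO / Times: overnight seeding, 90 min compound at 25 °C, 1 h detection / Technique: beta-gal luminescence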
APJ antagonist: antagonists of human apelin receptor APJ, primary screen, CHO-K1 cells, beta-arrestin complementation, luminescence; inhibition, % at 20 µM; 0.32% of 330,000 active;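 active = inhibition above about 40% at 20 µM, limit read from the data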;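 also: cells challenged with 10 nM apelin-13 agonist together with compound; plate controls were apelin-13 plus DMSO wells for no effect and DMSO wells lacking apelin-13 for full effect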
CXCR6 block: CXCR6 receptor inhibitors, primary screen, cell-based, beta-arrestin, luminescence, CHO-K1 PathHunter, 1536-well. C-X-C chemokine receptor type 6 (Homo sapiens), O00574. inhibition, % at 20 µM. 0.36% of 360,000 active. AID 602244, 2012; in the data active = inhibition above about 34%, passing the limit was not always enough;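 also: antagonist mode with CXCL16 agonist at 10 nM final; 0% = 10 nM CXCL16 with DMSO and 100% = unstimulated wells without agonist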
The depositor's hits bear a star; nt = no result shown.

SMILES	EBI2 antag	CCR6 antag	APJ ag	APJ antagonist	CXCR6 block
CCOc1ccccc1-c1c2cc(O)c(=O)cc-2oc2cc(O)c(O)cc12	-1	56*	nt	nt	27
CCn1nc(NC(=O)C(C)C)c2cc3ccc(C)cc3nc21	1	3	0	-8	-7
Cn1nc(C(=O)NC2CCCCC2)c2c1-c1ccccc1S(=O)(=O)C2	-4	25	-2	6	-7
NC(=O)c1cc(-c2ccccc2)sc1NC(=O)Cc1ccc(S(=O)(=O)N2CCOCC2)s1	50*	-16	0	6	-1
Cc1ccc2c(c1)C(=O)C(=O)N2CC(=O)OC(C)C	5	19	-2	-3	10
CCCNC(=O)CCn1cc(-c2ccc(OC)cc2)nc1-c1ccncc1	-13	-12	8	-56	-2
COc1cc(-c2ccc3sc(-c4ccsc4)c(C#CCO)c3c2)cc(OC)c1OC	-2	-9	1	-5	-11
COc1ccc(CCNC(=O)c2ccc(-c3ccc([N+](=O)[O-])cc3Cl)o2)cc1	-9	2	0	-28	-17
N/C(=N/OC(=O)c1ccccc1Cl)c1ncc([N+](=O)[O-])s1	-26	7	5	-14	-8
COc1ccc(-c2csc(C(O)c3ccc(F)cc3)n2)cn1 (stereo unspecified)	2	nt	nt	nt	3
Cn1c(O)c(N=Nc2ccccc2)c2ccccc21	3	10	-5	3	0
COC(=O)[C@@H]1C[C@@H]2CC[C@@H](O)C[C@@H]2N1Cc1ccc(N2CCN(C)CC2)cc1	2	-3	-3	13	-3
O=[N+]([O-])c1cc([N+](=O)[O-])c2cc3ccccc3nc2c1	70*	45	-2	16	41*
CC1CN(C(=O)c2cc3cc(F)ccc3[nH]2)CC(C)O1 (stereo unspecified)	-2	8	2	-5	0
Cc1cc(/C=C\c2ccc3cc(N(C)C)ccc3[n+]2C)c(C)n1-c1ccccc1	-8	51*	14	11	22
C/C(CCC12CC3CC(CC(C3)C1)C2)=N\NC(N)=S	29	57*	-4	5	21
O=C1NC[C@@H](CCCCN2CCN(CC3CCCCC3)C(=O)C2=O)N(CC2CCCCC2)C1=O	-3	nt	nt	nt	0
O=C1N/C(=N\S(=O)(=O)c2ccccc2)S/C1=C\c1cc([N+](=O)[O-])ccc1O	-6	15	-3	33	14
Cc1ccc(N/C(N)=N/c2nc(C)cc(N3CCCCC3)n2)c(C)c1	-17	3	28*	-23	2
Cc1cccc2cc(C#N)c(SCC(=O)N3CC(=O)Nc4ccccc43)nc12	57*	13	4	7	1
O=C(COC(=O)c1ccco1)Nc1cc(S(=O)(=O)N2CCCCC2)ccc1Cl	11	9	-3	-1	8
Cc1ccc(OCCN2C(=O)C(=O)c3cc(C)ccc32)cc1	16	52*	-5	18	21
CCCCCCNC(=O)c1cn(CC)c2cc(N3CCN(C)CC3)c(F)cc2c1=O	45*	1	-2	-21	2
CC(NS(=O)(=O)c1ccc(Cl)cc1)C(=O)N1CCOCC1 (stereo unspecified)	-7	0	3	-12	5
COc1ccc(NC(=S)NC(NC(=O)c2cccc(Cl)c2)C(Cl)(Cl)Cl)c([N+](=O)[O-])c1 (stereo unspecified)	9	58*	-4	39	20
